pIC50: −log10 of the molar value. Active and inactive are the calls of the source. No cut-off for these calls is given here.
What was measured:
Trypanosoma cruzi [1] = experiment: Antitrypanosomal activity against Trypanosoma cruzi infected in African green monkey Vero cells assessed as reduction in number of trypomastigotes measured up to 10 days by Giemsa staining based hemocytometry; type: functional; conditions: time day <=10
In short: (§1)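 Vero cells infected with metacyclic forms (10:1) were exposed to one concentration per compound immediately after infection for 12 h at 37 °C, 5% CO2. After washing, cultures were kept 10 days with fresh medium every 48 h. Every 48 h, % infected cells and amastigotes per infected cell (200 Giemsa-stained cells) and medium trypomastigotes (Neubauer) were scored. Means of three experiments.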

Trypanosoma cruzi [2] = experiment: Antitrypanosomal activity against Trypanosoma cruzi infected in African green monkey Vero cells assessed as reduction in infection rate measured up to 10 days by Giemsa staining based hemocytometry; type: functional; conditions: time day <=10; in short: as §1
Trypanosoma cruzi [3] = experiment: Antitrypanosomal activity against Trypanosoma cruzi Arequipa epimastigote forms incubated for 72 hrs by hemocytometry; type: functional, organism-based
In short: (§2)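 Epimastigotes grown in MTL medium with 10% inactivated FBS at 28 °C. Compounds were dissolved in DMSO (0.01% v/v) and added at 0.1–100 µM for 72 h. Parasites were counted in a Neubauer chamber. IC50 (50% growth inhibition) was derived by linear regression of Kc values. Values are averages of four determinations.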

Trypanosoma cruzi [4] = experiment: Antitrypanosomal activity against Trypanosoma cruzi Tulahuen trypomastigote froms infected in mouse blood incubated for 24 hrs by Neubauer chamber based assay; type: functional, organism-based
In short: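 Mouse blood taken at peak parasitemia (day 7) was diluted with uninfected blood to 4×10^6 trypomastigotes/mL, then 1:2 in RPMI 1640. Drugs from DMSO stocks were added at 1, 10, 25, 50 and 100 µM and incubated 24 h at 4–8 °C. Parasites were counted in a Neubauer chamber in triplicate. IC50 was calculated versus control.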

Trypanosoma cruzi [5] = experiment: Antitrypanosomal activity against Trypanosoma cruzi SN3 epimastigote forms incubated for 72 hrs by hemocytometry; type: functional, organism-based; conditions: SN3, 72 h; in short: as §2
Trypanosoma cruzi [6] = experiment: Antitrypanosomal activity against Trypanosoma cruzi Arequipa trypomastigotes infected in BALB/c mouse assessed as reduction in parasitemia measured during acute phase (days 0 to 40 post infection) at 50 to 100 mg/kg, po dosed on alternating days (7 to 15 days post infection); type: functional, organism-based; conditions: dose 50-100 mg/kg
In short: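 Female BALB/c mice (8–10 weeks, 25–30 g; groups of six) were infected i.p. with 5×10^5 Arequipa blood trypomastigotes. Dosing was oral, 50 or 100 mg/kg/day, on 5 alternating days (days 7–15 pi), alongside untreated and reference-drug groups. Parasitemia was counted in 5 µL mandibular-vein blood by Neubauer chamber through day 40 pi. Data are means ± SD of six mice.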

Trypanosoma cruzi [7] = experiment: Antitrypanosomal activity against Trypanosoma cruzi Arequipa trypomastigotes infected in BALB/c mouse assessed as reduction in mouse mortality measured during acute phase (days 0 to 40 post infection) at 50 to 100 mg/kg, po dosed on alternating days (7 to 15 days post infection); type: functional, organism-based; conditions: dose 50-100 mg/kg
Trypanosoma cruzi [8] = experiment: Antitrypanosomal activity against Trypanosoma cruzi Arequipa trypomastigotes infected in BALB/c mouse assessed as parasitemia re-activation level measured during chronic phase ( day 90 post infection) at 50 mg/kg, po dosed on alternating days (7 to 15 days post infection) relative to acute phase infection (reference value: […]%); type: functional
Trypanosoma cruzi [9] = experiment: (§3) Antitrypanosomal activity against Trypanosoma cruzi Arequipa trypomastigotes infected in BALB/c mouse assessed as reduction in parasitemia level in adipose tissue measured during acute phase (days 0 to 40 post infection) at 100 mg/kg, po dosed on alternating days (7 to 15 days post infection) by PCR analysis; type: functional, organism-based
Trypanosoma cruzi [10] = experiment: as §3, with “esophagus” for “adipose tissue”; type: functional, organism-based
Trypanosoma cruzi [11] = experiment: Inhibition of Trypanosoma cruzi Arequipa Fe-SOD at <50 uM by NBT dye based spectrophotometry; conditions: dose microM <50
In short: (§4)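 Fe-SOD source: Arequipa epimastigote homogenate (STE buffer pH 7.8, sonication, centrifugation, supernatant; protein by Bradford); CuZn-SOD was commercial human erythrocyte enzyme. Activity was measured as NBT reduction by superoxide in 50 mM potassium phosphate pH 7.8, with compounds at 5 concentrations (1–100 µM). A560 was read before and after 10 min under lamp light with stirring. Three rate determinations; Newman–Keuls test.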

[12] = molecular target: Superoxide dismutase [Cu-Zn] (Homo sapiens, UniProt P00441); experiment: Inhibition of human erythrocyte CuZn-SOD by NBT dye based spectrophotometry; in short: as §4
Superoxide dismutase [Cu-Zn], sequence (P00441 whole entry): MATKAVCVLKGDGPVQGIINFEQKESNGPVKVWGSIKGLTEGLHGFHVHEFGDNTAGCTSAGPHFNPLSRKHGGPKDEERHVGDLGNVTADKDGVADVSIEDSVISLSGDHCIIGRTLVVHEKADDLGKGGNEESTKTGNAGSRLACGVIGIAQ

[13] = Genotoxicity in Salmonella typhimurium TA98 at 0.03 to 2.25 ug/plate incubated for 48 hrs in presence of liver S9 fraction by Ames test; type: toxicity, subcellular; conditions: salmonella enterica subsp. enterica serovar typhimurium, s9, 48 h
In short: (§5)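 Preincubation Ames assay. […] Top agar with trace histidine/biotin (0.05 mM each) was added and poured onto glucose minimal agar. Plates were incubated 48 h at 37 °C and His+ revertants counted. DMSO was the negative control, with strain-appropriate positive controls. Technical triplicates.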

[14] = Genotoxicity in Salmonella typhimurium TA102 at 0.03 to 2.25 ug/plate incubated for 48 hrs in absence of liver S9 fraction by Ames test; type: toxicity; conditions: salmonella enterica subsp. enterica serovar typhimurium, s9, 48 h; in short: as §5
[15] = Genotoxicity in Salmonella typhimurium TA1535 at 0.03 to 2.25 ug/plate incubated for 48 hrs in absence of liver S9 fraction by Ames test; type: toxicity; conditions: salmonella enterica subsp. enterica serovar typhimurium, s9, 48 h; in short: as §5
[16] = Genotoxicity in Salmonella typhimurium TA1537 at 0.03 to 2.25 ug/plate incubated for 48 hrs in presence of liver S9 fraction by Ames test; type: toxicity, subcellular; conditions: salmonella enterica subsp. enterica serovar typhimurium, s9, 48 h; in short: as §5
[17] = Genotoxicity in Salmonella typhimurium TA1537 at 0.03 to 2.25 ug/plate incubated for 48 hrs in absence of liver S9 fraction by Ames test; type: toxicity; conditions: salmonella enterica subsp. enterica serovar typhimurium, s9, 48 h; in short: as §5

SMILES | inhibition (INH) (Trypanosoma cruzi [1]) [%] | inhibition (INH) (Trypanosoma cruzi [2]) [%] | pIC50 (Trypanosoma cruzi [3]) | pIC50 (Trypanosoma cruzi [4]) | pIC50 (Trypanosoma cruzi [5]) | Activity (Trypanosoma cruzi [6]) | Activity (Trypanosoma cruzi [7]) | Activity (Trypanosoma cruzi [8]) [%] | Activity (Trypanosoma cruzi [9]) | Activity (Trypanosoma cruzi [10]) | inhibition (Trypanosoma cruzi [11]) [%] | pIC50 [12] | Activity [13] | Activity [14] | Activity [15] | Activity [16] | Activity [17]
O=C(CCN1CCN(c2ccc(F)cc2)CC1)c1csc2ccc(F)cc12 | 47 | 54 | 4.51 | 5.72 | 4.91 | Active | Active | 0 | Active | Active | 100 | 3.67 | Non-Toxic | Non-Toxic | Non-Toxic | Non-Toxic | Non-Toxic
O=C(CCN1CCN(c2ccc(C(F)(F)F)cc2)CC1)c1csc2ccc(F)cc12 | 68 | 47 | 4.29 | 4.34 | 5.00 | Active | Active | – | Active | Active | – | 3.69 | Non-Toxic | Non-Toxic | Non-Toxic | Non-Toxic | Non-Toxic
